This note sets out measurements from ChEMBL document CHEMBL1221266, “Synthesis and SAR of novel, 4-(phenylsulfamoyl)phenylacetamide mGlu4 positive allosteric modulators (PAMs) identified by functional high-throughput screening (HTS)” (Bioorg Med Chem Lett, 2010).

Some results are limits rather than exact numbers.

The target in series [1] is T1, Metabotropic glutamate receptor 4 (Homo sapiens, UniProt Q14833). As to the kind of experiment: Positive allosteric modulation of human mGlu4 receptor expressed in CHO cells assessed as potentiation of glutamate-induced calcium mobilization. In kind it is functional, cell-based. In outline:
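Human mGlu4 co-expressed with the chimeric G protein Gqi5 in CHO cells. Compounds were tested in the presence of an EC20 glutamate concentration as 1:3 serial dilutions starting at 30 μM. Values are the mean of triplicates run on one day. For % PHCCC, each compound's maximal response was divided by the response to the control PAM PHCCC measured that same day.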

Series [2] concerns the target T1, Metabotropic glutamate receptor 4. As to the kind of experiment: Positive allosteric modulation of human mGlu4 receptor expressed in CHO cells assessed as potentiation of glutamate-induced calcium mobilization relative to PHCCC. Format: functional, cell-based. In outline: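 Human mGlu4/Gqi5 CHO cells with an EC20 concentration of glutamate; compounds tested in 1:3 serial dilutions from 30 μM, in triplicate on one day. The maximal response elicited by each compound was divided by the response to the control PAM PHCCC measured on the same day.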
On the technique in general: Calcium assays in cells follow changes in intracellular calcium, usually with a dye or a luminescent sensor.

Series [3] has the same target. As to the kind of experiment: Positive allosteric modulation of human mGlu4 receptor expressed in CHO cells assessed as potentiation of glutamate-induced calcium mobilization at > 30 uM. Format: functional, cell-based.
Series [4] in a line: Metabolic stability in rat liver microsomes assessed as compound remaining after 60 mins. Format: ADME, Microsome. The conditions noted are these: read-out: Stability. (In general: Microsomes from liver hold many membrane-bound enzymes, among them those of drug oxidation.)
Series [5] in a line: Fraction unbound in rat plasma. Format: ADME, cell-free.
The species named for another series is Homo sapiens. As to the kind of experiment: Fraction unbound in human plasma.
Series [6] is described as follows: Metabolic stability in human liver microsomes assessed as compound remaining after 60 mins. The conditions noted are these: read-out: Stability. In kind it is ADME, Microsome.

T1 sequence (Q14833 whole entry): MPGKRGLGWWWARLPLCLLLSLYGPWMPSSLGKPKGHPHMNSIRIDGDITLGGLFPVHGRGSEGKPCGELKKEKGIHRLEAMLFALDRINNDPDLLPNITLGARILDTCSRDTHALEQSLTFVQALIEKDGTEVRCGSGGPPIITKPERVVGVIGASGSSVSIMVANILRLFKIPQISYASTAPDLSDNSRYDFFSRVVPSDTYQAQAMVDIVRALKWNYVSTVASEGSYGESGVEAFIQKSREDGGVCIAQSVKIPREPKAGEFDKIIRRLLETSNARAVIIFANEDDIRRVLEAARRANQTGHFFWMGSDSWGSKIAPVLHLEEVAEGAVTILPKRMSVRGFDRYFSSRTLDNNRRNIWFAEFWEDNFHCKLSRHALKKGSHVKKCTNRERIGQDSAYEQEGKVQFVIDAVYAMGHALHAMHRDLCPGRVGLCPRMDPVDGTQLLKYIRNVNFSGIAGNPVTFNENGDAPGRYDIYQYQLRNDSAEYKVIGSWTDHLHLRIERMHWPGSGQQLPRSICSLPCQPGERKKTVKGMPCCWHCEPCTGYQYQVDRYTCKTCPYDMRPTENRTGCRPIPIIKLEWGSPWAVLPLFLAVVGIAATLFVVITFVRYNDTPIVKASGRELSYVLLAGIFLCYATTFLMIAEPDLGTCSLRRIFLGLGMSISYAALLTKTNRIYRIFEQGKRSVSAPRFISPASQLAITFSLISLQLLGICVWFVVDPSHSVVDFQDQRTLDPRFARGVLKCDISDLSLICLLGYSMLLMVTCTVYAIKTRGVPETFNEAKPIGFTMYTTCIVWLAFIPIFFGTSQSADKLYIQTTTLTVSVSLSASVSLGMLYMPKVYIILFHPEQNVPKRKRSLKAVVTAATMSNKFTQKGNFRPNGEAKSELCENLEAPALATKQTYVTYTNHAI

In the case of `O=C(Nc1ccc(S(=O)(=O)Nc2ccccc2Cl)cc1)c1cccc(F)n1`, the EC50 in series [1] was 122 nM. The maximum response (Emax) in series [2] amounted to 90%.
In the case of `O=C(Nc1ccc(S(=O)(=O)Nc2ccc(F)c(Cl)c2)cc1)c1ccccn1`, the maximal effect (Emax) in series [2] was found to be 19.8%. The 50% effective concentration (EC50) result in series [3] is listed as “Not Active”.
`Cc1cc(C)c(NS(=O)(=O)c2ccc(NC(=O)c3ccco3)cc2)c(C)c1`: the EC50 in series [1] was found to be 5960 nM. Further, the maximal response (Emax) in series [2] stood at 52%. Also, the remaining at 1 h in series [4] was 93.3%. Also, the unbound share (fraction unbound) in series [5] stood at 0.082; in the series listed under Homo sapiens, 0.022.
In the case of `O=C(Nc1ccc(CS(=O)(=O)c2ccccc2Cl)cc1)c1ccccn1`, the 50% effective concentration (EC50) in series [1] worked out at 2170 nM. In addition, in series [2], the maximal effect (Emax) was found to be 46.5%.
For the compound `O=C(Nc1ccc(S(=O)(=O)N2CCc3ccccc32)cc1)c1ccccn1`, the Emax in series [2] is 12%. The EC50 result in series [3] is recorded as “Not Active”.
For `CN(c1ccccc1Cl)S(=O)(=O)c1ccc(NC(=O)c2ccncn2)cc1`, the concentration giving a half-maximal response (EC50) in series [1] was determined as 990 nM. For the same compound, the maximum response (Emax) in series [2] was 31.1%. The results for the remaining at 1 h in series [6] and in series [4] were 2.5% and 3.3%, respectively. For the same compound, the unbound share (fraction unbound) was 0.027 in series [5] and 0.017 in the series filed under Homo sapiens.
`CC1CCN(S(=O)(=O)c2ccc(NC(=O)c3ccccn3)cc2)CC1`: in series [1], the half-maximal effective concentration (EC50) was 372 nM. For the same compound, in series [2], the maximal response (Emax) was 35.8%.
The like results for `O=C(Nc1ccc(S(=O)(=O)Nc2ccccc2F)cc1)c1ccccn1` were, in that order, 206 nM and 91.7%.
Turning to `CN(c1ccccc1Cl)S(=O)(=O)c1ccc(NC(=O)c2nccs2)cc1`, in series [1], the EC50 was 686 nM. Besides, in series [2], the maximum response (Emax) was determined as 25.4%. Further, the remaining at 1 h in series [6] amounted to 0.1%; in series [4], 0.08%. The unbound share (fraction unbound) is 0.37 in series [5] and 0.005 in the series filed under Homo sapiens.
In the case of `O=C(Nc1ccc(Cl)c(S(=O)(=O)Nc2ccccc2Cl)c1)c1ccccn1`, the concentration giving a half-maximal response (EC50) in series [1] is 731 nM. In series [2], the Emax amounted to 54.9%. Moreover, the remaining at 1 h in series [6] is 11.9%; in series [4], 0.05%.
As for `O=C(Nc1ccc(S(=O)(=O)Nc2cc(F)ccc2F)cc1)c1ccccn1`, the EC50 in series [1] came to 325 nM. The Emax in series [2] was 87.6%.
For the compound `O=C(Nc1ccc(S(=O)(=O)Nc2ccccc2Cl)cc1)c1nccs1`, the concentration giving a half-maximal response (EC50) in series [1] worked out at 77.4 nM. The Emax in series [2] stood at 79.4%. For the same compound, the remaining at 1 h stood at 0.84% in series [6] and 1.2% in series [4]. Besides, the free fraction (fraction unbound) (in series [5]; in the series listed under Homo sapiens) was 0.001 in each case.
Consider `O=C(Nc1ccc(S(=O)(=O)Nc2ccccc2Cl)cc1Cl)c1ccccn1`, for which, in series [2], the Emax stood at 8.1%. Besides, the EC50 result in series [3] is on record as “Not Active”.
As for `O=C(Nc1ccc(S(=O)(=O)Nc2ccccc2)cc1)c1ccccn1`, the EC50 in series [1] was 177 nM. The maximal response (Emax) in series [2] came out at 69.2%.
The like results for `O=C(Nc1ccc(S(=O)(=O)NC2CCC2)cc1)c1ccccn1` were, in that order, over 5000 nM and 64.4%.
Consider `O=C(Nc1ccc(S(=O)(=O)Cc2ccccc2Cl)cc1)c1ccccn1`, for which, in series [2], the Emax is 46.3%.
Turning to `O=C(Nc1ccc(S(=O)(=O)N2CCCC2)cc1)c1ccccn1`, the maximal response (Emax) in series [2] was found to be 15.4%. Further, the EC50 entry in series [3] is given as “Not Active”.
The like results for `COc1cccc(C(=O)Nc2ccc(S(=O)(=O)Nc3ccccc3Cl)cc2)n1` were, in that order, 8.6% and “Not Active”.
Turning to `COc1ccccc1NS(=O)(=O)c1ccc(NC(=O)c2ccccn2)cc1OC`, the EC50 in series [1] is 132 nM. Further, the maximal effect (Emax) in series [2] was determined as 112%. Further, the remaining at 1 h amounted to 1.3% in series [6] and 0.05% in series [4]. Besides, the values for the fraction unbound (in series [5]; in the series listed under Homo sapiens) were 0.127 and 0.003, respectively.
Regarding `COCCNS(=O)(=O)c1ccc(NC(=O)c2ccccn2)cc1`, in series [1], the EC50 was over 10000 nM. For the same compound, in series [2], the Emax worked out at 22.1%.
Regarding `Cc1cc(C)c(NS(=O)(=O)c2ccc(NC(=O)c3ccccn3)cc2)c(C)c1`, the EC50 in series [1] worked out at 159 nM. Also, in series [2], the maximal response (Emax) was found to be 60.5%. Moreover, the remaining at 1 h in series [4] is 25.8%. Also, the fraction unbound in series [5] came out at 0.003; in the series filed under Homo sapiens, 0.001.
Take `O=C(Nc1ccc(S(=O)(=O)Nc2ccccc2Cl)c(Cl)c1)c1ccccn1`: the 50% effective concentration (EC50) in series [1] amounted to 19.8 nM. In addition, the Emax in series [2] came to 102%. Also, the remaining at 1 h in series [6] came to 0.63%; in series [4], 0.02%.
`O=C(Nc1ccc(S(=O)(=O)NC2CCCCC2)cc1)c1ccccn1`: the EC50 in series [1] was determined as 1030 nM. In addition, in series [2], the Emax came to 63.1%.
The corresponding values for `O=C(Nc1ccc(S(=O)(=O)Nc2ccccc2Cl)cc1)c1ccsc1` are 269 nM and 54.2%.
The corresponding values for `O=C(Nc1ccc(S(=O)(=O)NCC2CC2)cc1)c1ccccn1` are over 5000 nM and 70.2%.
For `O=C(Nc1ccc(S(=O)(=O)Nc2ccccc2Cl)cc1)c1ccccn1`, the EC50 in series [1] amounted to 27 nM. In series [2], the Emax came out at 88.2%. Besides, the remaining at 1 h in series [6] and in series [4] was 0.02% in each case. Also, the values for the fraction unbound (in series [5]; in the series filed under Homo sapiens) were 0.003 and 0.001, respectively.
As for `O=C(Nc1ccc(S(=O)(=O)Nc2ccc(Cl)c(C(F)(F)F)c2)cc1)c1ccccn1`, the Emax in series [2] was 19.5%. Moreover, the half-maximal effective concentration (EC50) entry in series [3] is “Not Active”.
With `O=C(Nc1ccc(S(=O)(=O)NC2CC2)cc1)c1ccccn1`, the concentration for a half-maximal effect (EC50) in series [1] is over 10000 nM. Further, the Emax in series [2] is 23.7%.
The corresponding values for `O=C(Nc1ccc(S(=O)(=O)Nc2ccccc2Cl)cc1)c1ccncn1` are 478 nM and 103%.

The term EC50 denotes the concentration at which the effect is half-maximal. One may read the Emax as the greatest response seen or fitted, relative to the assay's reference. By fraction unbound is commonly meant free concentration divided by total concentration.
